This is an account of results in ChEMBL document CHEMBL4229449, “Synthesis and antimicrobial studies of hydrazone derivatives of 4-[3-(2,4-difluorophenyl)-4-formyl-1H-pyrazol-1-yl]benzoic acid and 4-[3-(3,4-difluorophenyl)-4-formyl-1H-pyrazol-1-yl]benzoic acid” (Bioorg Med Chem Lett, 2018).

Each structure is given as a SMILES string. In brackets after ≈: the same amount, converted by molar mass. Activity calls are given as the source filed them. The calls are words filed in the database; no cut-off is given here. A value given as a limit tells only on which side of the number the result lay.

Data set [1] deals with Staphylococcus aureus. The experiment in a line: Antimicrobial activity against Staphylococcus aureus by broth microdilution method. In kind it is functional.
In data set [2] the test system is Staphylococcus aureus. The experiment in a line: Antimicrobial activity against methicillin-resistant Staphylococcus aureus by broth microdilution method. It is filed as functional.
Data set [3] concerns Bacillus subtilis. The experiment in a line: Antimicrobial activity against Bacillus subtilis by broth microdilution method. It is filed as functional.
In data set [4] the test system is Acinetobacter baumannii. The experiment in a line: Antimicrobial activity against Acinetobacter baumannii by broth microdilution method. It is filed as functional.
The test system of data set [5] is Pseudomonas aeruginosa. The experiment in a line: Antimicrobial activity against Pseudomonas aeruginosa by broth microdilution method. In kind it is functional, organism-based.
The subject of data set [6] is Klebsiella aerogenes. The experiment in a line: Antimicrobial activity against Enterobacter aerogenes by broth microdilution method. It is filed as functional, organism-based.
Data set [7] deals with Staphylococcus aureus. Description: Growth inhibition of methicillin-resistant Staphylococcus aureus LAC after 20 to 24 hrs by resazurin dye based method. In kind it is functional.
The subject of data set [8] is Staphylococcus aureus. The experiment in a line: Growth inhibition of methicillin-sensitive Staphylococcus aureus UAMS-1 after 20 to 24 hrs by resazurin dye based method. It is filed as functional.
In data set [9] the test system is Panel NCI-60 (60 carcinoma cell lines). The experiment in a line: Cytotoxicity against human NCI60 cells assessed as reduction in cell viability at 10 uM after 24 hrs by resazurin dye based method.
For data set [10], the system named is HEK293. The experiment in a line: Cytotoxicity against human HEK293 cells assessed as reduction in cell viability at 25 to 50 ug/ml after 24 hrs by resazurin dye based method. The settings on record: hek293, 24 h. In outline: (§1)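 HEK-293 human embryonic kidney cells were exposed to test compounds at 25 and 50 μg/mL and incubated for 24 h. Growth inhibition was read by resazurin assay and expressed as percent cell viability.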

Data set [11] deals with HEK293. The experiment in a line: Cytotoxicity against human HEK293 cells assessed as reduction in cell viability at 50 ug/ml after 24 hrs by resazurin dye based method. Particulars: hek293, 24 h. In outline: as §1

Turning to `O=C(O)c1ccc(-n2cc(/C=N/Nc3ccc(Cl)cc3Cl)c(-c3ccc(F)cc3F)n2)cc1`, the MIC in data set [1] was found to be 3.12 µg/mL (≈ 6.41 µM); in data set [2], 0.78 µg/mL (≈ 1.6 µM); in data set [3], 0.78 µg/mL (≈ 1.6 µM); in data set [4] it was 12.5 µg/mL (≈ 25.7 µM); in [7] it was 12.5 µg/mL (≈ 25.7 µM); in [8], 25 µg/mL (≈ 51.3 µM). The MIC result in data set [5] and in data set [6] was “inactive” each time. For the same compound, the figures for the Activity result in [9], in data set [10] and in data set [11] were “Non-Toxic”, “Non-Toxic” and greater than 80%, respectively.

As for `O=C(O)c1ccc(-n2cc(/C=N/Nc3ccc(Br)cc3)c(-c3ccc(F)c(F)c3)n2)cc1`, the MIC in data set [1] came to 3.12 µg/mL (≈ 6.27 µM); in [2], 1.56 µg/mL (≈ 3.14 µM); in data set [3], 1.56 µg/mL (≈ 3.14 µM); in [4], 0.78 µg/mL (≈ 1.57 µM); in data set [7], 12.5 µg/mL (≈ 25.1 µM); in data set [8], 12.5 µg/mL (≈ 25.1 µM). In addition, the MIC result in [5] and in data set [6] was “inactive” in each case. Also, the Activity entry in [9] is on record as “Non-Toxic”; in data set [10], “Non-Toxic”; in [11], greater than 80%.

Consider `O=C(O)c1ccc(-n2cc(/C=N/Nc3ccc(Cl)cc3Cl)c(-c3ccc(F)c(F)c3)n2)cc1`, for which the minimum inhibitory concentration (MIC) in data set [1] was 1.56 µg/mL (≈ 3.2 µM); in [2] it was 1.56 µg/mL (≈ 3.2 µM); in data set [3], 0.78 µg/mL (≈ 1.6 µM); in data set [4] it was 3.12 µg/mL (≈ 6.41 µM); in [7], 6.25 µg/mL (≈ 12.8 µM); in data set [8], 6.25 µg/mL (≈ 12.8 µM). Also, the MIC entry in data set [5] and in data set [6] was “inactive” each time.

For `O=C(O)c1ccc(-n2cc(/C=N/Nc3ccc(C(F)(F)F)cc3)c(-c3ccc(F)c(F)c3)n2)cc1`, the MIC in [1] is 0.78 µg/mL (≈ 1.6 µM); in data set [2], 0.78 µg/mL (≈ 1.6 µM); in [3], 0.78 µg/mL (≈ 1.6 µM); in [4], 3.12 µg/mL (≈ 6.41 µM); in data set [7] it was 3.12 µg/mL (≈ 6.41 µM); in [8], 6.25 µg/mL (≈ 12.8 µM). Besides, the MIC result in data set [5] and in data set [6] was “inactive” throughout. Moreover, the Activity entry is given as “Non-Toxic” in [9], “Non-Toxic” in data set [10] and greater than 80% in [11].

Take `O=C(O)c1ccc(-n2cc(/C=N/Nc3ccc(Br)cc3)c(-c3ccc(F)cc3F)n2)cc1`: the minimal inhibitory concentration (MIC) in data set [1] is 12.5 µg/mL (≈ 25.1 µM); in data set [2], 12.5 µg/mL (≈ 25.1 µM); in data set [3], 12.5 µg/mL (≈ 25.1 µM); in [4], 1.56 µg/mL (≈ 3.14 µM); in [7], 25 µg/mL (≈ 50.3 µM); in data set [8], 25 µg/mL (≈ 50.3 µM). Besides, the MIC entry in [5] and in data set [6] was “inactive” each time. Also, the Activity result in data set [9] was “Non-Toxic”; in data set [10] it was “Non-Toxic”; in [11], greater than 80%.
